Converted amounts (≈) assume the structure as drawn. The source made the active and inactive calls. No cut-off for these calls is given here.
Legend:
[1] = tested on: MCF7; experiment: Cytotoxicity against human MCF7 cells after 48 hrs by SRB assay; format: functional; settings: MCF7, 48 h
[2] = tested on: P388; experiment: Cytotoxicity against mouse P388 cells; format: functional; settings: read-out: ED50 (the source's name)
[3] = tested on: BXPC-3; experiment: Cytotoxicity against human BxPC3 cells after 48 hrs by SRB assay; format: functional; settings: BXPC-3, 48 h
[4] = tested on: SF-268; experiment: Cytotoxicity against human SF268 cells after 48 hrs by SRB assay; format: functional; settings: SF-268, 48 h
[5] = tested on: NCI-H460; experiment: Cytotoxicity against human NCI-H460 cells after 48 hrs by SRB assay; format: functional; settings: NCI-H460, 48 h
[6] = tested on: KM-20L2; experiment: Cytotoxicity against human KM20L2 cells after 48 hrs by SRB assay; format: functional; settings: KM-20L2, 48 h
[7] = tested on: DU-145; experiment: Cytotoxicity against human DU145 cells after 48 hrs by SRB assay; format: functional; settings: DU-145, 48 h
[8] = tested on: Cryptococcus neoformans; experiment: Antimicrobial activity against Cryptococcus neoformans ATCC 90122 after 24 hrs by broth microdilution assay; format: functional; settings: ATCC 90112, 24 h, in the assay text read “ATCC 90112” for “ATCC 90122”
Outline: (§1)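 Yeasts were tested by NCCLS broth microdilution. Compounds were dissolved in a small volume of sterile DMSO and diluted in the appropriate medium immediately before testing. MIC was the lowest concentration inhibiting all visible growth (optically clear). Assays were repeated on separate days.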

[9] = tested on: Candida albicans; experiment: Antimicrobial activity against Candida albicans ATCC 90028 after 48 hrs by broth microdilution assay; format: functional; settings: ATCC 90028, 48 h; outline: as §1
[10] = tested on: Staphylococcus aureus; experiment: Antimicrobial activity against Staphylococcus aureus ATCC 29213 after 24 hrs by broth microdilution assay; format: functional; settings: ATCC 29213, 24 h
Outline: (§2)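 Bacterial MICs were determined by NCCLS broth microdilution. Compounds were dissolved in a small volume of sterile DMSO and diluted in the appropriate medium just before testing. MIC was the lowest concentration giving no visible growth (optically clear). Assays were repeated on separate days.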

[11] = tested on: Streptococcus pneumoniae; experiment: Antimicrobial activity against Streptococcus pneumoniae ATCC 6303 after 24 hrs by broth microdilution assay; format: functional; settings: ATCC 6303, 24 h; outline: as §2
[12] = tested on: Enterococcus faecalis; experiment: Antimicrobial activity against Enterococcus faecalis ATCC 29212 after 24 hrs by broth microdilution assay; format: functional; settings: ATCC 29212, 24 h; outline: as §2
[13] = tested on: Micrococcus luteus; experiment: Antimicrobial activity against Micrococcus luteus Presque Isle 456 after 24 hrs by broth microdilution assay; format: functional; outline: as §2
[14] = tested on: Escherichia coli; experiment: Antimicrobial activity against Escherichia coli ATCC 25922 at 64 ug/mL after 24 hrs by broth microdilution assay; format: functional, organism-based
[15] = tested on: Enterobacter cloacae; experiment: Antimicrobial activity against Enterobacter cloacae ATCC 13047 at 64 ug/mL after 24 hrs by broth microdilution assay; format: functional, organism-based
[16] = tested on: Stenotrophomonas maltophilia; experiment: Antimicrobial activity against Stenotrophomonas maltophilia ATCC 13637 at 64 ug/mL after 24 hrs by broth microdilution assay; format: functional, organism-based
[17] = tested on: Neisseria gonorrhoeae; experiment: Antimicrobial activity against Neisseria gonorrhoeae ATCC 49226 at 64 ug/mL after 24 hrs by broth microdilution assay; format: functional; settings: ATCC 49226, 24 h
[18] = tested on: Cryptococcus neoformans; experiment: Antimicrobial activity against Cryptococcus neoformans ATCC 90122 after 24 hrs by broth microdilution assay in presence of 25% human serum; format: functional; settings: ATCC 90112, 24 h, in the assay text read “ATCC 90112” for “ATCC 90122”
Outline: (§3)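 For yeasts, NCCLS broth microdilution was run in medium supplemented with 25% heat-inactivated, filter-sterilized normal human serum. Compounds were reconstituted in sterile DMSO and diluted in medium just before the assay. MIC was the lowest concentration giving optically clear wells.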

[19] = tested on: Candida albicans; experiment: Antimicrobial activity against Candida albicans ATCC 90028 after 48 hrs by broth microdilution assay in presence of 25% human serum; format: functional; settings: ATCC 90028, 48 h; outline: as §3
[20] = tested on: Staphylococcus aureus; experiment: Antimicrobial activity against Staphylococcus aureus ATCC 29213 after 24 hrs by broth microdilution assay in presence of 25% human serum; format: functional; settings: ATCC 29213, 24 h
Outline: (§4)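 Bacteria were tested by NCCLS broth microdilution in medium containing 25% heat-inactivated, filter-sterilized normal human serum. Compounds were dissolved in sterile DMSO and diluted in medium immediately before use. MIC was the lowest concentration with no visible growth (optically clear). Assays were repeated on separate days.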

[21] = tested on: Streptococcus pneumoniae; experiment: Antimicrobial activity against Streptococcus pneumoniae ATCC 6303 after 24 hrs by broth microdilution assay in presence of 25% human serum; format: functional; settings: ATCC 6303, 24 h; outline: as §4
[22] = tested on: Enterococcus faecalis; experiment: Antimicrobial activity against Enterococcus faecalis ATCC 29212 after 24 hrs by broth microdilution assay in presence of 25% human serum; format: functional; settings: ATCC 29212, 24 h; outline: as §4
[23] = tested on: Micrococcus luteus; experiment: Antimicrobial activity against Micrococcus luteus Presque Isle 456 after 24 hrs by broth microdilution assay in presence of 25% human serum; format: functional; outline: as §4
[24] = tested on: Escherichia coli; experiment: Antimicrobial activity against Escherichia coli ATCC 25922 after 24 hrs by broth microdilution assay in presence of 25% human serum; format: functional; settings: ATCC 25922, 24 h; outline: as §4
[25] = tested on: Enterobacter cloacae; experiment: Antimicrobial activity against Enterobacter cloacae ATCC 13047 after 24 hrs by broth microdilution assay in presence of 25% human serum; format: functional; settings: ATCC 13047, 24 h; outline: as §4
[26] = tested on: Stenotrophomonas maltophilia; experiment: Antimicrobial activity against Stenotrophomonas maltophilia ATCC 13637 after 24 hrs by broth microdilution assay in presence of 25% human serum; format: functional; settings: ATCC 13637, 24 h; outline: as §4
[27] = tested on: Neisseria gonorrhoeae; experiment: Antimicrobial activity against Neisseria gonorrhoeae ATCC 49226 after 24 hrs by broth microdilution assay in presence of 25% human serum; format: functional; settings: ATCC 49226, 24 h; outline: as §4
[28] = tested on: Cryptococcus neoformans; experiment: Antimicrobial activity against fluconazole-resistant Cryptococcus neoformans after 48 hrs by broth microdilution assay in presence of 25% human serum; format: functional
[29] = tested on: Nakaseomyces glabratus; experiment: Antimicrobial activity against Candida glabrata after 48 hrs by broth microdilution assay in presence of 25% human serum; format: functional; outline: as §3
[30] = tested on: Staphylococcus aureus; experiment: Antimicrobial activity against methicillin-resistant Staphylococcus aureus after 24 hrs by broth microdilution assay in presence of 25% human serum; format: functional
Outline: (§5)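 Bacterial NCCLS broth microdilution run in medium with 25% heat-inactivated, filter-sterilized normal human serum. Compounds were taken up in sterile DMSO and diluted in medium immediately before use. MIC was the lowest concentration with no visible growth (optically clear). Assays were repeated on separate days.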

[31] = tested on: Staphylococcus epidermidis; experiment: Antimicrobial activity against Staphylococcus epidermidis ATCC 49461 after 24 hrs by broth microdilution assay in presence of 25% human serum; format: functional; settings: ATCC 49461, 24 h; outline: as §4
[32] = tested on: Streptococcus pneumoniae; experiment: Antimicrobial activity against penicillin-resistant Streptococcus pneumoniae after 24 hrs by broth microdilution assay in presence of 25% human serum; format: functional; outline: as §5
[33] = tested on: Streptococcus pyogenes; experiment: Antimicrobial activity against penicillin-resistant Streptococcus pyogenes after 24 hrs by broth microdilution assay in presence of 25% human serum; format: functional; outline: as §5
[34] = tested on: Enterococcus faecium; experiment: Antimicrobial activity against vancomycin-resistant Enterococcus faecium after 24 hrs by broth microdilution assay in presence of 25% human serum; format: functional; outline: as §5
[35] = tested on: Rhodococcus sp.; experiment: Antimicrobial activity against Rhodococcus sp. after 24 hrs by broth microdilution assay in presence of 25% human serum; format: functional; settings: Rhodococcus sp. (in: high G+C Gram-positive bacteria); outline: as §4
[36] = tested on: Candida albicans; experiment: Antimicrobial activity against Candida albicans ATCC 90028 at 64 ug/mL after 48 hrs by broth microdilution assay; format: functional, organism-based
[37] = tested on: Cryptococcus neoformans; experiment: Antimicrobial activity against fluconazole-resistant Cryptococcus neoformans after 48 hrs by broth microdilution assay; format: functional
Outline: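 Yeast broth microdilution following NCCLS. Compounds were dissolved in sterile DMSO and diluted in medium immediately before testing. MIC was the lowest concentration leaving the well optically clear, with no visible growth.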

[38] = tested on: Nakaseomyces glabratus; experiment: Antimicrobial activity against Candida glabrata at 64 ug/mL after 48 hrs by broth microdilution assay; format: functional, organism-based
[39] = tested on: Staphylococcus aureus; experiment: Antimicrobial activity against methicillin-resistant Staphylococcus aureus after 24 hrs by broth microdilution assay; format: functional
Outline: (§6)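 NCCLS broth microdilution for bacteria. Compounds were dissolved in a small volume of sterile DMSO and diluted in medium just before testing. MIC was the lowest concentration giving no visible growth (optically clear). Assays were repeated on separate days.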

[40] = tested on: Staphylococcus epidermidis; experiment: Antimicrobial activity against Staphylococcus epidermidis ATCC 49461 after 24 hrs by broth microdilution assay; format: functional; settings: ATCC 49461, 24 h; outline: as §2
[41] = tested on: Streptococcus pneumoniae; experiment: Antimicrobial activity against penicillin-resistant Streptococcus pneumoniae after 24 hrs by broth microdilution assay; format: functional; outline: as §6
[42] = tested on: Streptococcus pyogenes; experiment: Antimicrobial activity against penicillin-resistant Streptococcus pyogenes after 24 hrs by broth microdilution assay; format: functional; outline: as §6
[43] = tested on: Enterococcus faecium; experiment: Antimicrobial activity against vancomycin-resistant Enterococcus faecium after 24 hrs by broth microdilution assay; format: functional; outline: as §6
[44] = tested on: Rhodococcus sp.; experiment: Antimicrobial activity against Rhodococcus sp. after 24 hrs by broth microdilution assay; format: functional; settings: Rhodococcus sp. (in: high G+C Gram-positive bacteria); outline: as §2

CC(C)c1c(O)ccc2c1[C@H](O)C[C@H]1C(C)(C)CCC[C@]21C
GI50 [1]: 2.1 µg/mL (≈ 6.94 µM) | EC50 [2]: 1.7 µg/mL (≈ 5.62 µM) | GI50 [3]: 1.8 µg/mL (≈ 5.95 µM) | GI50 [4]: 2.3 µg/mL (≈ 7.6 µM) | GI50 [5]: 1.8 µg/mL (≈ 5.95 µM) | GI50 [6]: 2.3 µg/mL (≈ 7.6 µM) | GI50 [7]: 2.6 µg/mL (≈ 8.6 µM) | MIC [8]: 16 µg/mL (≈ 52.9 µM) | MIC [9]: 64 µg/mL (≈ 212 µM) | MIC [10]: 16 µg/mL (≈ 52.9 µM) | MIC [11]: 16 µg/mL (≈ 52.9 µM) | MIC [12]: 16 µg/mL (≈ 52.9 µM) | MIC [13]: 8 µg/mL (≈ 26.4 µM) | Activity [14]: inactive | Activity [15]: inactive | Activity [16]: inactive | MIC [17]: 8 µg/mL (≈ 26.4 µM)

CO[C@@H]1C[C@H]2C(C)(C)CCC[C@]2(C)c2ccc(O)c(C(C)C)c21
MIC [18]: > 64 µg/mL | MIC [19]: > 64 µg/mL | MIC [20]: > 64 µg/mL | MIC [21]: > 64 µg/mL | MIC [22]: > 64 µg/mL | MIC [23]: > 64 µg/mL | MIC [24]: > 64 µg/mL | MIC [25]: > 64 µg/mL | MIC [26]: > 64 µg/mL | MIC [27]: > 64 µg/mL | MIC [28]: > 64 µg/mL | MIC [29]: > 64 µg/mL | MIC [30]: > 64 µg/mL | MIC [31]: > 64 µg/mL | MIC [32]: > 64 µg/mL | MIC [33]: > 64 µg/mL | MIC [34]: > 64 µg/mL | MIC [35]: > 64 µg/mL | GI50 [1]: 1.5 µg/mL (≈ 4.74 µM) | EC50 [2]: > 10 µg/mL | GI50 [3]: 1.5 µg/mL (≈ 4.74 µM) | GI50 [4]: 1.9 µg/mL (≈ 6 µM) | GI50 [5]: 1.8 µg/mL (≈ 5.69 µM) | GI50 [6]: 1.6 µg/mL (≈ 5.06 µM) | GI50 [7]: 1.7 µg/mL (≈ 5.37 µM) | MIC [8]: 8 µg/mL (≈ 25.3 µM) | Activity [36]: inactive | MIC [10]: 4 µg/mL (≈ 12.6 µM) | MIC [11]: 8 µg/mL (≈ 25.3 µM) | MIC [12]: 4 µg/mL (≈ 12.6 µM) | MIC [13]: 2 µg/mL (≈ 6.32 µM) | Activity [14]: inactive | Activity [15]: inactive | Activity [16]: inactive | MIC [17]: 4 µg/mL (≈ 12.6 µM) | MFC [37]: 4 µg/mL (≈ 12.6 µM) | MIC [37]: 4 µg/mL (≈ 12.6 µM) | Activity [38]: inactive | MBC [39]: 8 µg/mL (≈ 25.3 µM) | MIC [39]: 4 µg/mL (≈ 12.6 µM) | MBC [40]: 16 µg/mL (≈ 50.6 µM) | MIC [40]: 2 µg/mL (≈ 6.32 µM) | MBC [41]: 16 µg/mL (≈ 50.6 µM) | MIC [41]: 16 µg/mL (≈ 50.6 µM) | MBC [42]: 32 µg/mL (≈ 101 µM) | MIC [42]: 16 µg/mL (≈ 50.6 µM) | MBC [43]: 4 µg/mL (≈ 12.6 µM) | MIC [43]: 4 µg/mL (≈ 12.6 µM) | MBC [44]: 8 µg/mL (≈ 25.3 µM) | MIC [44]: 2 µg/mL (≈ 6.32 µM)
